Test [1] concerns the target T1, ATP-dependent Clp protease proteolytic subunit (Staphylococcus aureus (strain NCTC 8325)) (UniProt Q2G036).
T1 sequence (whole entry): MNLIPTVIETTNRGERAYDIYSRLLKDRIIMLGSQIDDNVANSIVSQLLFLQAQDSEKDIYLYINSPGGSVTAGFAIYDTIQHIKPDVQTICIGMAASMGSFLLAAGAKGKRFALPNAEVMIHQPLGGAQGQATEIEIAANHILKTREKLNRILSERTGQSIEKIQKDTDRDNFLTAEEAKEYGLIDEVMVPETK
As to the kind of experiment: Activation of Staphylococcus aureus ClpP assessed as FtsZ digestion at 200 uM incubated for 24 hrs by densitometric analysis. The conditions noted are these: filed as activator. In a few lines:
(§1)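 Strep-tagged S. aureus ClpP (1.0 µM, expressed in ClpP-deficient E. coli SG1146a) digesting S. aureus FtsZ (4.0 µM, final) with ligand at 37 °C, under the same conditions as the beta-casein assay. Timed aliquots were quenched with SDS loading buffer and heated, then resolved by SDS-PAGE, Coomassie-stained and quantified by densitometry. ≥3 independent experiments.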

For test [2], the target named is T1, ATP-dependent Clp protease proteolytic subunit (Staphylococcus aureus (strain NCTC 8325)). Nature of the test: Activation of Staphylococcus aureus ClpP assessed as beta-casein digestion using beta-casein/FITC casein as substrate at 200 uM incubated for 24 hrs. Particulars: filed as activator. In a few lines: (§2)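 Purified ClpP (1.0 µM, final) was incubated with bovine beta-casein (5.0 µM or 3 µM) and ligand at 37 °C, in 100 mM Tris-HCl pH 7.6 with 100 mM KCl or 100 mM HEPES pH 7 with 150 mM NaCl. Timed aliquots were quenched in SDS loading buffer at 90 °C for 5 min, run on SDS-PAGE, stained with Coomassie and quantified by densitometry. ≥3 independent experiments.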

For test [3] the target is unchanged. As to the kind of experiment: Induction of tetra-decameric form of Staphylococcus aureus ClpP stabilization in Tris-HCl. In a few lines:
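S. aureus ClpP (1 mg/mL) incubated overnight at 32 °C with or without ligands (200 µM, DMSO as blank) in destabilizing buffer (100 mM Tris-HCl pH 7.6, 100 mM KCl). Oligomeric state then analysed by gel filtration on a pre-equilibrated Superdex 200 Increase 10/300 column, tetradecamer versus heptamer.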

Test [4] has as its target ATP-dependent Clp protease proteolytic subunit (Escherichia coli (strain K12)) (UniProt P0A6G7). Nature of the test: Activation of Escherichia coli ClpP assessed as increase in fluorescence intensity using beta-casein/FITC casein as substrate at 200 uM incubated for 24 hrs. In a few lines: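 E. coli ClpP (0.5 µM, His-tagged, expressed in E. coli C41(DE3)) with FITC-casein (1.8 µM) plus bovine beta-casein (4.8 µM), final concentrations. Ligands at 200 µM in 100 mM Tris-HCl pH 7.6, 100 mM KCl, 24 h at 37 °C. Fluorescence read at ex 483/em 530 nm, mean of DMSO wells subtracted. Run in parallel without ClpP to exclude false positives. Duplicates, ≥2 independent experiments, mean ± SD.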

The target is the same in test [5]. Nature of the test: Activation of Escherichia coli ClpP assessed as beta-casein digestion using beta-casein/FITC casein as substrate at 200 uM incubated for 24 hrs by SDS-PAGE analysis. The conditions noted are these: filed as activator. A digest of the protocol: as §2
The target of test [6] is T1, ATP-dependent Clp protease proteolytic subunit (Staphylococcus aureus (strain NCTC 8325)). As to the kind of experiment: Activation of Staphylococcus aureus ClpP assessed as FtsZ digestion at 10 uM incubated for 24 hrs by densitometric analysis. Particulars: filed as activator. A digest of the protocol:
as §1

Test [7] shares this target. As to the kind of experiment: Activation of Staphylococcus aureus ClpP assessed as beta-casein digestion using beta-casein/FITC casein as substrate at 10 uM incubated for 24 hrs. Particulars: filed as activator. In a few lines: as §2
The target in test [8] is T2, ATP-dependent Clp protease proteolytic subunit (Staphylococcus aureus (strain NCTC 8325), UniProt Q2G036).
T2 sequence (Q2G036 whole entry): T1 sequence (whole entry)
Nature of the test: Activation of Staphylococcus aureus ClpP assessed as beta-casein digestion using beta-casein/FITC casein as substrate incubated for 24 hrs.

Calls of active or inactive are those of the source. The calls are words filed in the database; no cut-off is given here. Starred links: 1 amine or outer side, 2 acyl side, 3 side chain; linkers in the order of their positions; H or OH if unused. Positions of bridges follow the written chain, without caps; N, C: chain ends. Non-standard residues stand in square brackets, D forms with d. Residues, ends and D or L forms follow the SMILES beside them. *: point of attachment. Phe(3,5-F2) = N[C@@H](Cc1cc(F)cc(F)c1)C(=O)O; X1 = CN(CC(=O)O)c1nc(CC[*:1])cc(CC[*:2])n1; CH2COCH2 = O=C(C[*:1])C[*:2]; Cam = NC(=O)C*

14 compounds from ChEMBL document CHEMBL5329149, “Identification of macrocyclic peptides which activate bacterial cylindrical proteases” (RSC Med Chem, 2023) can be followed below.

ATP-dependent Clp protease proteolytic subunit (Escherichia coli (strain K12)), sequence (P0A6G7 whole entry): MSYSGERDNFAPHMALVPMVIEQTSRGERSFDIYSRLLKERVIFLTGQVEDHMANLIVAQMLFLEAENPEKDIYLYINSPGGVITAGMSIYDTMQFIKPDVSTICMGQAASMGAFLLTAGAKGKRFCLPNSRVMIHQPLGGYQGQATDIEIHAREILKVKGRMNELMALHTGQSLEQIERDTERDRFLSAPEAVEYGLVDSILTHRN

Regarding `CCCC/C=C/C(=O)N[C@@H](Cc1cc(F)cc(F)c1)C(=O)OC`, the outcome in test [1], in test [2] and in test [3] was Active.

For the compound `CC[C@H](C)[C@@H]1NC(=O)CNC(=O)[C@@H](NC(C)=O)CSCC(=O)CSC[C@@H](C(N)=O)NC(=O)CNC(=O)[C@@H](Cc2ccccc2)NC(=O)CNC1=O`, the outcome in test [4] was inactive.

With `CC[C@H](C)[C@@H]1NC(=O)CNC(=O)[C@@H](NC(C)=O)CSCC(=O)CSC[C@@H](C(N)=O)NC(=O)CNC(=O)[C@H](Cc2ccccc2)NC(=O)CNC1=O`, the result in test [1], in test [2] and in test [5] was Active.

Take `CC[C@H](C)[C@@H]1NC(=O)CNC(=O)[C@H](NC(C)=O)CSCC(=O)CSC[C@@H](C(N)=O)NC(=O)CNC(=O)[C@H](C)NC(=O)CNC1=O`: in test [4], the outcome was inactive.

With `C[C@@H]1C[C@H]2C(=O)OC[C@H](NC(=O)[C@H](Cc3cc(F)cc(F)c3)NC(=O)CCC3CCCCC3)C(=O)N3CCC[C@H]3C(=O)N3CCCC[C@H]3C(=O)N[C@@H](C)C(=O)N2C1`, the result in test [3], in test [6] and in test [7] was Active.

Regarding `CC[C@H](C)[C@H](NC(=O)CNC(=O)[C@H](CSCC(N)=O)NC(C)=O)C(=O)NCC(=O)N[C@@H](Cc1ccccc1)C(=O)NCC(=O)N[C@@H](C)C(=O)N[C@@H](CSCC(N)=O)C(N)=O` (Ac-C(Cam)GIGFGAC(Cam)-NH2), the outcome in test [4] was inactive.

On to `CC[C@H](C)[C@H](NC(=O)CNC(=O)[C@H](CSCC(N)=O)NC(C)=O)C(=O)NCC(=O)N[C@@H](Cc1ccccc1)C(=O)NCC(=O)N[C@@H](C)C(=O)N[C@H](C(=O)N[C@@H](CSCC(N)=O)C(N)=O)[C@@H](C)O` (Ac-C(Cam)GIGFGATC(Cam)-NH2), for which, in test [4], the outcome was inactive.

Regarding `CC[C@H](C)[C@H](NC(=O)CNC(=O)[C@H](CSCC(N)=O)NC(C)=O)C(=O)NCC(=O)N[C@@H](Cc1ccccc1)C(=O)NCC(=O)N[C@@H](CSCC(N)=O)C(N)=O` (Ac-C(Cam)GIGFGC(Cam)-NH2), in test [4], the outcome was inactive.

Regarding `CC[C@H](C)[C@H](NC(=O)CNC(=O)[C@H](CSCC(N)=O)NC(C)=O)C(=O)NCC(=O)N[C@@H](Cc1cc(F)cc(F)c1)C(=O)NCC(=O)N[C@@H](CSCC(N)=O)C(N)=O` (Ac-C(Cam)GIG[Phe(3,5-F2)]GC(Cam)-NH2), in test [4], the result was inactive.

As for `CC[C@H](C)[C@H](NC(=O)[C@H](CSCC(N)=O)NC(C)=O)C(=O)NCC(=O)N[C@@H](Cc1ccccc1)C(=O)NCC(=O)N[C@@H](C)C(=O)N[C@@H](CSCC(N)=O)C(N)=O` (Ac-C(Cam)IGFGAC(Cam)-NH2), the result in test [4] was inactive.

Take `CC[C@H](C)[C@H](NC(=O)[C@H](CSCC(N)=O)NC(C)=O)C(=O)NCC(=O)N[C@@H](Cc1ccccc1)C(=O)NCC(=O)N[C@@H](C)C(=O)N[C@H](C(=O)N[C@@H](CSCC(N)=O)C(N)=O)[C@@H](C)O` (Ac-C(Cam)IGFGATC(Cam)-NH2): the result in test [4] was inactive.

As to `CC[C@H](C)[C@H](NC(=O)[C@H](CSCC(N)=O)NC(C)=O)C(=O)NCC(=O)N[C@@H](Cc1ccccc1)C(=O)NCC(=O)N[C@@H](CSCC(N)=O)C(N)=O` (Ac-C(Cam)IGFGC(Cam)-NH2), in test [4], the outcome was inactive.

Consider `CC[C@H](C)[C@@H]1NC(=O)CNC(=O)[C@@H](NC(C)=O)CSCC(=O)CSC[C@@H](C(N)=O)NC(=O)CNC(=O)[C@H](Cc2cc(F)cc(F)c2)NC(=O)CNC1=O` (Ac-CGIG[Phe(3,5-F2)]GC-NH2; linker 1-7 via CH2COCH2), for which the result in test [4] (filed as activator), in test [1], in test [2] and in test [5] was Active. In addition, the EC50 in test [8] was determined as 41 µM.

On to `CC[C@H](C)[C@@H]1NC(=O)CNC(=O)[C@@H](NC(C)=O)CSCCc2cc(nc(N(C)CC(=O)O)n2)CCSC[C@@H](C(N)=O)NC(=O)CNC(=O)[C@H](Cc2cc(F)cc(F)c2)NC(=O)CNC1=O` (Ac-CGIG[Phe(3,5-F2)]GC-NH2; linker 1-7 via X1), for which the result in test [4] was inactive.
